Reference: ChEMBL document CHEMBL2434933, “Synthesis, physicochemical properties of allopurinol derivatives and their biological activity against Trypanosoma cruzi” (Eur J Med Chem, 2013)
≈ marks a conversion by molar mass, not a printed value. Calls of active or inactive are those of the source. The rule behind the calls is not given here.

Legend:
[1] = tested on: Trypanosoma cruzi; assay: Antimicrobial activity against blood stream form of Trypanosoma cruzi RA assessed as growth inhibition at 1 to 70 ug/ml after 24 hrs by Neubauer chamber counting analysis; assay type: functional, organism-based
Procedure, shortened: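 RA-strain bloodstream trypomastigotes were enriched from infected-mouse blood at peak parasitemia. They were used at 1.5 x 10^6/mL in RPMI 1640 with 10% FCS. Parasites were exposed for 24 h at 37 °C in 5% CO2 to 0–70 ug/mL compound from 40 mM DMSO stocks (final DMSO <0.5%). 0.5% DMSO served as negative control. Surviving parasites were counted by Neubauer chamber. Three independent experiments, each in triplicate.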

[2] = Drug degradation in buffer at 37 degC at pH 6.8 after 3 hrs in presence of pancreatin; assay type: physicochemical; conditions: buffer with pancreatin, read-out: Drug degradation
Procedure, shortened: (§1)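 Compounds came from DMSO stocks of 1.0 x 10^-4 mol/mL. They were incubated at 37 °C in buffer pH 1.2 or SGF (pepsin) for 1 h, and in buffer pH 6.8 or SIF (pancreatin) for 3 h. Samples were analysed by micellar LC. Percent degradation was reported; kinetics were treated as pseudo-first-order.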

[3] = Drug degradation in buffer at 37 degC at pH 1.2 after 1 hr
[4] = Drug degradation in simulated gastric fluid at 37 degC after 1 hr; assay type: physicochemical; conditions: read-out: Drug degradation; procedure, shortened: as §1
[5] = Stability of the compound in 0.1 M SDS-0.01 M 7.5% (v/v) 1-propanol-NaH2PO4/H3PO4 assessed as compound recovery at 3.5 x 10^-7 mol/ml by micellar liquid chromatography; assay type: physicochemical
Procedure, shortened: (§2)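 Recovery: N1-acyl compounds were spiked at 7.5 x 10^-9, 6 x 10^-8 and 3.5 x 10^-7 mol/mL (ten replicates each) into pH 1.2 and 6.8 buffers, SGF and SIF. Analysis used MLC with 0.1 M SDS–7.5% 1-propanol–0.01 M NaH2PO4/H3PO4 pH 3.0, at 1 mL/min, 25 °C and 276 nm. Recovery was calculated against working standards.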

[6] = Octanol-water partition coefficient, log P of the compound by RP-HPLC analysis; assay type: physicochemical
Procedure, shortened: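 RP-HPLC lipophilicity: isocratic buffer pH 5.5–MeOH, 30–75% MeOH in 5% steps. Three injections per compound and five per standard at each ratio. log k' = log(tR − t0)/t0 was computed from retention times.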

[7] = Intrinsic solubility of the compound in standard phosphate buffer at pH 6.8 at 25 degC after 24 hrs by shake-flask method; assay type: physicochemical; conditions: read-out: Intrinsic_solubility
Procedure, shortened: (§3)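 Shake-flask intrinsic solubility: solid compound was added to phosphate buffer until excess remained undissolved. The thermostated saturated solution was shaken for 24 h to reach equilibrium, at 25 °C and at 37 °C.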

[8] = Stability of the compound in 0.1 M SDS-0.01 M 7.5% (v/v) 1-propanol-NaH2PO4/H3PO4 assessed as compound recovery at 6 x 10^-8 mol/ml by micellar liquid chromatography; assay type: physicochemical; procedure, shortened: as §2
[9] = Drug degradation in 0.1 M NaOH assessed as allopurinol formation at 1 mg/ml at 90 degC; assay type: physicochemical
[10] = Intrinsic solubility of the compound in standard phosphate buffer at pH 6.8 at 37 degC after 24 hrs by shake-flask method; assay type: physicochemical; conditions: read-out: Intrinsic_solubility; procedure, shortened: as §3
[11] = Half life in human plasma; assay type: ADME, cell-free
Procedure, shortened: (§4)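 Stability in human plasma was followed by micellar LC, with allopurinol tracked as product. Pseudo-first-order kinetics gave t1/2 or kobs.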

[12] = Stability of the compound in simulated gastric fluid assessed as retention time by micellar liquid chromatography; assay type: physicochemical; conditions: simulated gi fluid
[13] = Drug degradation in simulated intestinal fluid at 37 degC after 3 hrs; assay type: physicochemical; conditions: read-out: Drug degradation; procedure, shortened: as §1
[14] = Drug degradation in 3.5% H2O2 assessed as allopurinol formation; assay type: physicochemical
[15] = Drug degradation in 0.1 M HCl assessed as allopurinol formation at 1 mg/ml at 90 degC; assay type: physicochemical; conditions: buffer
[16] = Stability of the compound in 0.1 M SDS-0.01 M 7.5% (v/v) 1-propanol-NaH2PO4/H3PO4 assessed as compound recovery at 7.5 x 10^-9 mol/ml by micellar liquid chromatography; assay type: physicochemical; procedure, shortened: as §2
[17] = tested on: Plasma; assay: Metabolic stability of the compound in human plasma; assay type: ADME, cell-free; procedure, shortened: as §4
[18] = tested on: Trypanosoma cruzi; assay: Antimicrobial activity against Trypanosoma cruzi RA amastigotes infected in African green monkey Vero cells assessed as growth inhibition at 1 ug/ml after 72 hrs by Giemsa staining-based light microscopy; assay type: functional, organism-based
Procedure, shortened: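 RA-strain bloodstream trypomastigotes infected irradiated Vero cells (2000 rads) on coverslips at a 5:1 parasite:cell ratio for 24 h. Cells were washed, then exposed to 1 ug/mL compound for 72 h at 37 °C in 5% CO2. Coverslips were fixed in methanol and Giemsa-stained. Infected cells were scored by light microscopy against untreated infected cultures.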

[19] = Drug degradation in 30% H2O2 assessed as allopurinol formation; assay type: physicochemical
[20] = Stability of the compound in simulated intestinal fluid at 37 degC after 3 hrs; assay type: physicochemical; conditions: simulated gi fluid; procedure, shortened: as §1
[21] = Stability of the compound in simulated gastric fluid at 37 degC after 1 hr; assay type: physicochemical; conditions: simulated gi fluid; procedure, shortened: as §1
[22] = Stability of the compound in buffer at 37 degC at pH 6.8 after 3 hrs in presence of pancreatin; assay type: ADME; conditions: pH 6.8, 3 h; procedure, shortened: as §1
[23] = Stability of the compound in buffer at 37 degC at pH 1.2 after 1 hr in presence of pepsin; assay type: ADME; conditions: isolated protein, pH 1.2, 1 h; procedure, shortened: as §1
[24] = Stability of the compound in simulated intestinal fluid assessed as retention time by micellar liquid chromatography; assay type: physicochemical; conditions: simulated gi fluid
[25] = tested on: Trypanosoma cruzi; assay: Antimicrobial activity against Trypanosoma cruzi RA amastigotes infected in African green monkey Vero cells assessed as growth inhibition after 72 hrs by Giemsa staining-based light microscopy; assay type: functional, organism-based
Procedure, shortened: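 Vero cells irradiated at 2000 rads, seeded on coverslips and infected with bloodstream trypomastigotes of RA strain at 5:1 parasite:cell for 24 h. Free parasites were washed off and cultures incubated 72 h with compound, 0.5–50 range, triplicate, at 37 °C in 5% CO2. Vehicle 0.5% DMSO. Coverslips were methanol-fixed and Giemsa-stained. Infection rate and amastigotes per cell (100 infected cells) were read by light microscopy. IC50 estimated from percentage infection.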

[26] = Dissociation constant, pKa of the compound at 25 degC; assay type: physicochemical
Procedure, shortened: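 pKa computed with ACDpKa software. Only for the parent drug was it checked against a pH-solubility profile at 25 °C.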

[27] = Stability of the compound in 0.05 M SDS-0.01 M NaH2PO4/H3PO4 assessed as compound recovery at 3.5 x 10^-7 mol/ml by micellar liquid chromatography; assay type: physicochemical
Procedure, shortened: (§5)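 Analytical recovery. Standards at 7.5 × 10⁻⁹, 6 × 10⁻⁸ and 3.5 × 10⁻⁷ mol/mL, ten replicates each, were spiked into pH 1.2 and pH 6.8 buffers and into SGF and SIF. They were analysed by MLC with mobile phase 0.05 M SDS–0.01 M NaH2PO4/H3PO4 pH 3.0 at 1.25 mL/min, 25 °C, detection at 250 nm. Recovery was found concentration relative to working standards.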

[28] = Stability of the compound in 0.05 M SDS-0.01 M NaH2PO4/H3PO4 assessed as compound recovery at 7.5 x 10^-9 mol/ml by micellar liquid chromatography; assay type: physicochemical; procedure, shortened: as §5
[29] = Cytotoxicity against mouse splenocytes assessed as cell viability at 50 times IC50 after 32 hrs by Alamar Blue assay; assay type: cell-based; conditions: splenocyte
Procedure, shortened: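 Viability was read by Alamar Blue and expressed as percent of untreated control. Two experiments, each in duplicate.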

[30] = Drug degradation in 0.1 M NaOH at 1 mg/ml at 90 degC after 16 hrs; assay type: physicochemical
Procedure, shortened: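 Compound at 1 mg/mL was heated in 0.1 M NaOH at 90 °C for 16 h. Percent degradation was quantified by micellar liquid chromatography.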

[31] = Stability of the compound in 0.05 M SDS-0.01 M NaH2PO4/H3PO4 assessed as compound recovery at 6 x 10^-8 mol/ml by micellar liquid chromatography; assay type: physicochemical; procedure, shortened: as §5

SMILES	growth inhibition (GI) [1]	Drug recovery [5]	logP [6]	solubility thermodynamic at 24 h [7]	Drug recovery [8]	solubility thermodynamic at 24 h [10]	Retention_time [12]	Drug recovery [16]	Stability [17]	growth inhibition (GI) [18]	Retention_time [24]	further results
CC(=O)n1ncc2c(=O)[nH]cnc21	inactive	–	–	–	–	–	–	–	–	–	–	–
CCC(=O)n1ncc2c(=O)[nH]cnc21	inactive	–	–	–	–	–	–	–	–	–	–	–
CCC(=O)n1ncc2c(O)ncnc21	–	103.18%	1.22	> 65 µg/mL	103.09%	> 65 µg/mL	4 min	99.74%	Unstable	–	–	metabolised at 3 h [2]: 100%; metabolised at 1 h [3]: 30.3%; degraded at 1 h [4]: 32%; Stability [9]: Unstable; half-life [11]: 9.5 min; degraded at 3 h [13]: 100%; Stability [14]: Unstable; Stability [15]: Unstable
CC(=O)n1ncc2c(O)ncnc21	–	99.04%	0.4	> 65 µg/mL	102.42%	> 65 µg/mL	3 min	98.03%	Unstable	–	–	metabolised at 3 h [2]: 100%; metabolised at 1 h [3]: 17.1%; degraded at 1 h [4]: 18.9%; Stability [9]: Unstable; half-life [11]: 8.4 min; degraded at 3 h [13]: 100%; Stability [14]: Unstable; Stability [15]: Unstable
O=C(Cn1ccnc1[N+](=O)[O-])NCc1ccccc1	–	–	–	–	–	–	–	–	–	Active	–	–
Cc1nc(O)c2c[nH]nc2n1	inactive	102.77%	-0.05	1480 µg/mL (≈ 9.86 mM)	102.72%	2020 µg/mL (≈ 13.5 mM)	–	98.57%	100%	Active	3 min	Stability [19]: Stable; Stability [20]: Stable; Stability [21]: Stable; Stability [22]: Stable; Stability [23]: Stable
CCCc1nc(O)c2c[nH]nc2n1	inactive	–	–	–	–	–	–	–	–	–	–	–
CCCc1nc2n[nH]cc2c(=O)[nH]1	–	100.27%	1.14	2070 µg/mL (≈ 11.6 mM)	99.59%	2560 µg/mL (≈ 14.4 mM)	–	101.17%	100%	–	7.8 min	Stability [20]: Stable; Stability [21]: Stable; Stability [22]: Stable; Stability [23]: Stable
Oc1ncnc2[nH]ncc12 [ALLOPURINOL]	–	97.54%	–	490 µg/mL (≈ 3.6 mM)	98.55%	900 µg/mL (≈ 6.61 mM)	2.4 min	102.4%	100%	Active	2.6 min	IC50 [25]: 9.62 µM; inhibition [25]: Dose-dependent effect; pKa [26]: 9.7; Drug recovery [27]: 100.17%; Drug recovery [28]: 97.37%; Activity [29]: Non-toxic; Stability [30]: Stable; Drug recovery [31]: 98.85%
CCCC(=O)n1ncc2c(O)ncnc21	–	100.3%	1.99	> 65 µg/mL	101.42%	> 65 µg/mL	7.7 min	103.11%	Unstable	–	–	metabolised at 3 h [2]: 100%; metabolised at 1 h [3]: 27%; degraded at 1 h [4]: 26.5%; Stability [9]: Unstable; half-life [11]: 6.1 min; degraded at 3 h [13]: 100%; Activity [29]: Non-toxic; Stability [14]: Unstable; Stability [15]: Unstable
CCc1nc(O)c2c[nH]nc2n1	inactive	97.78%	0.52	710 µg/mL (≈ 4.32 mM)	97.07%	940 µg/mL (≈ 5.73 mM)	–	101.19%	100%	Active	4.7 min	Stability [20]: Stable; Stability [21]: Stable; Stability [22]: Stable; Stability [23]: Stable
CCCC(=O)n1ncc2c(=O)[nH]cnc21	inactive	–	–	–	–	–	–	–	–	Active	–	IC50 [25]: 11.3 µM; inhibition [25]: Dose-dependent effect
